Measurements: ChEMBL document CHEMBL4257564, “Rational Design, Synthesis, and Pharmacological Characterization of Novel Ghrelin Receptor Inverse Agonists as Potential Treatment against Obesity-Related Metabolic Diseases” (J Med Chem, 2018)

Tests used:
[1] = test system: MDR1; test: Apparent permeability across apical to basolateral side in MDCK2 cells expressing human MDR1 at 1 uM after 90 mins in absence of MDR1 inhibitor cyclosporine A by LC-MS/MS analysis; format: ADME, cell-based, Canis lupus familiaris, MDCK-II; conditions: dog, MDCK-MDR1
Outline: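 MDR1-MDCKII monolayers grown 4 days on transwell inserts, with integrity checked by TEER. Test item at 1 µM in HBSS/10 mM HEPES/25 mM glucose pH 7.4, in duplicate, added to the apical side. Receiver sampled after 90 min at 37 °C and analysed by LC-MS/MS; Papp = (dMr/dt)/(A×C0).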

[2] = Half life in rat at 3 mg/kg, iv after 24 hrs by LC-MS/MS analysis; format: ADME, organism-based; conditions: in vivo
Outline: (§1)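 Rats given 3 mg/kg i.v. via tail vein, in 2% DMSO/50% of 40% HP-β-CD. EDTA plasma sampled at 0.08–24 h and analysed by LC-MS/MS, calibration range 5-5000 ng/mL.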

[3] = test system: Mus musculus; test: Anti-obesity activity in C57BL/6J mouse assessed as inhibition of anamorelin-induced increase in food intake by measuring cumulative food intake at 30 mg/kg, po pretreated for 10 mins followed by anamorelin addition and measured after 24 hrs post dose (reference value: 8.31 +/- 0.2 g)
[4] = Protein binding in mouse plasma at 1 uM after 6 hrs by equilibrium dialysis; format: ADME, cell-free; conditions: read-out: PPB (converted)
Outline: (§2)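 Compound spiked at 1.0 µM final (0.5% DMSO) into plasma. Equilibrium dialysis against DPBS pH 7.4 across a 12–14 kD membrane for 6 h at 37 °C, in triplicate. Buffer-only controls used for nonspecific binding. Unbound fraction = acceptor/donor concentration by LC-MS/MS; reported as % bound.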

[5] = Volume of distribution in rat at 3 mg/kg, iv after 24 hrs by LC-MS/MS analysis; format: ADME, organism-based; conditions: in vivo; outline: as §1
[6] = Clearance in mouse liver microsomes at 0.625 uM preincubated for 5 mins followed by NADPH addition and measured after 60 mins by LC-MS/MS analysis; format: ADME, microsome; conditions: read-out: CLH
Outline: (§3)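 Liver microsomes (0.625 mg/mL protein) in 50 mM potassium phosphate pH 7.4 with 0.625 µM test item, prewarmed 5 min at 37 °C. Reaction started with NADPH (5 mM solution). Samples taken at 0, 5, 15, 30 and 60 min into cold MeCN with internal standard, analysed by LC-MS/MS. Intrinsic clearance derived by the half-life approach.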

[7] = Clearance in dog liver microsomes at 0.625 uM preincubated for 5 mins followed by NADPH addition and measured after 60 mins by LC-MS/MS analysis; format: ADME, Canis lupus familiaris, microsome; conditions: read-out: CLH; outline: as §3
[8] = Protein binding in dog plasma at 1 uM after 6 hrs by equilibrium dialysis; format: ADME, cell-free, Canis lupus familiaris; conditions: read-out: PPB; outline: as §2
[9] = biological target: T1, Growth hormone secretagogue receptor type 1 (Homo sapiens, UniProt Q92847); test: Inverse agonist at recombinant human GHSR1a expressed in HEK293 cells assessed as decrease in IP1 accumulation after 1 hr by IP1-d2-based HTRF assay; format: functional, cell-based; conditions: read-out: EC50
Outline: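 HEK293 cells stably expressing human GHSR1a were seeded on Matrigel in complete DMEM for 18–22 h at 37 °C, 5% CO2. Compound in stimulation buffer was applied for 1 h at 37 °C. IP1-d2 and Tb-cryptate were then added for 1 h at room temperature, with HTRF read at 620/665 nm. Mean of at least two independent runs in triplicate.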

[10] = test system: Mus musculus; test: Anti-obesity activity in C57BL/6J mouse assessed as inhibition of anamorelin-induced increase in food intake by measuring cumulative food intake at 30 mg/kg, po pretreated for 10 mins followed by anamorelin addition and measured after 1 hr post dose (reference value: 0.63 +/- 0.04 g)
[11] = Half life in rat at 3 mg/kg, po via gavage by LC-MS/MS analysis; format: ADME, organism-based; conditions: in vivo
Outline: (§4)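 Rats given 3 mg/kg by oral gavage as a suspension in 2% DMSO/98% of 0.5% CMC. EDTA plasma sampled at 0.25–24 h and analysed by LC-MS/MS. Bioavailability estimated against the 3 mg/kg i.v. arm.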

[12] = Oral bioavailability in rat at 3 mg/kg via gavage by LC-MS/MS analysis; format: ADME, organism-based; conditions: in vivo; outline: as §4
[13] = biological target: T1, Growth hormone secretagogue receptor type 1; test: Agonist activity at recombinant human GHSR1a expressed in HEK293 cells assessed as induction of intracellular calcium release after 15 mins by FLIPR assay; format: functional, cell-based; conditions: hek293
Outline: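 HEK293 cells stably expressing human GHSR1a, seeded 24 h before the run, then loaded with calcium dye for 30-60 min at room temperature or 37 °C. DMSO-dissolved compounds were added and intracellular calcium release was monitored by FLIPR fluorescence.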

[14] = Protein binding in human plasma at 1 uM after 6 hrs by equilibrium dialysis; format: ADME, cell-free; conditions: read-out: PPB; outline: as §2
[15] = test system: Mus musculus; test: Anti-obesity activity in C57BL/6J mouse assessed as inhibition of anamorelin-induced increase in food intake by measuring cumulative food intake at 30 mg/kg, po pretreated for 10 mins followed by anamorelin addition and measured after 4 hrs post dose (reference value: 2.09 +/- 0.08 g)
[16] = Tmax in rat at 3 mg/kg, po via gavage by LC-MS/MS analysis; format: ADME, organism-based; conditions: in vivo; outline: as §4
[17] = test system: Mus musculus; test: Anti-obesity activity in C57BL/6J mouse assessed as inhibition of anamorelin-induced increase in food intake by measuring cumulative food intake at 10 mg/kg, ip pretreated for 10 mins followed by anamorelin addition and measured after 24 hrs post dose (reference value: 8.31 +/- 0.2 g); format: functional
Outline: (§5)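 Male C57BL/6J mice (18–22 g at arrival), fed ad libitum. Dosed 10 mg/kg i.p. at t = 0 in 10% DMAC/6% Solutol HS 15/84% PBS, then anamorelin 30 mg/kg p.o. (0.5% CMC) at 10 min. Cumulative food intake recorded at 1, 2, 4, 8 and 24 h; n=6 per group; mean ± SEM; ANOVA with Dunnett test versus vehicle+anamorelin.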

[18] = test system: Mus musculus; test: Anti-obesity activity in C57BL/6J mouse assessed as inhibition of anamorelin-induced increase in food intake by measuring cumulative food intake at 30 mg/kg, po pretreated for 10 mins followed by anamorelin addition and measured after 8 hrs post dose (reference value: 2.97 +/- 0.09 g)
[19] = Plasma clearance in rat at 3 mg/kg, iv after 24 hrs by LC-MS/MS analysis; format: ADME, organism-based; outline: as §1
[20] = test system: Mus musculus; test: Anti-obesity activity in C57BL/6J mouse assessed as inhibition of anamorelin-induced increase in food intake by measuring cumulative food intake at 10 mg/kg, ip pretreated for 10 mins followed by anamorelin addition and measured after 8 hrs post dose (reference value: 2.97 +/- 0.09 g); format: functional; outline: as §5
[21] = biological target: T1, Growth hormone secretagogue receptor type 1; test: Antagonist activity at recombinant human GHSR1a expressed in HEK293 cells assessed as inhibition of ghrelin-induced intracellular calcium release incubated for 20 secs and measured after 2 mins by FLIPR assay; format: functional, cell-based
Outline: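 HEK293/GHSR1a cells were dye-loaded for 30-60 min. Compounds and 10 nM ghrelin were added at t = 20 s, with a 15 min compound preincubation described. Calcium response was read for 2 min. IC50 was taken from dose-response fits of the reduction in ghrelin response; mean of at least two independent runs done in triplicate.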

T1 sequence (Q92847 whole entry): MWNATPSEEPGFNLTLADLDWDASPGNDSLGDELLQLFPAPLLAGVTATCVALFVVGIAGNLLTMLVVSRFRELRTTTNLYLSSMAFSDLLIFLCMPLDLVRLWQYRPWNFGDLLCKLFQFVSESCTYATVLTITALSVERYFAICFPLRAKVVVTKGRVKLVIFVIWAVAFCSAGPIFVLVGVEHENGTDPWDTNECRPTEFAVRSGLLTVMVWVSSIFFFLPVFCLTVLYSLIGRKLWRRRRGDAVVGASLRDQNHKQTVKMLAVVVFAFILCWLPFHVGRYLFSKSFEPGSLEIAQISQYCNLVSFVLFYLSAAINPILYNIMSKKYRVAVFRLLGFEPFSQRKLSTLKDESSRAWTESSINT

Papp A→B at 1.5 h, 1 µM [1]: 39 nm/s
half-life [2]: 6.49 h
fraction unbound at 6 h, 1 µM [4]: 0.0002
Vd [5]: 8.48 L/kg
microsomal CLint at 0.625 µM [6]: < 10 µL/min/mg
microsomal CLint at 0.625 µM [7]: 52.2 µL/min/mg
fraction unbound at 6 h, 1 µM [8]: 0.0001
EC50 [9]: 0.0294 µM
half-life [11]: 15.8 h
bioavailability [12]: 27%
EC50 [13]: Not Active
fraction unbound at 6 h, 1 µM [14]: 0.0001
Tmax [16]: 6.7 h
clearance [19]: 0.91 L/h/kg
IC50 [21]: 0.0682 µM
SMILES: Cc1cc(-c2ccc3c(c2)CC[C@H]3N2CCC(N(C)C(=O)N[C@@H](C)c3ccc(C#CC4CC4)c(Cl)c3Cl)CC2)ncn1
Activity [3]: 7.42 g
Activity [10]: 0.22 g
Activity [15]: 1.45 g
Activity [17]: 7.63 g
Activity [18]: 1.8 g
Activity [20]: 2.78 g
